Reference: ChEMBL document CHEMBL2057074, “Design, synthesis and biological activity of 6-substituted carbamoyl benzimidazoles as new nonpeptidic angiotensin II AT₁ receptor antagonists” (Bioorg Med Chem, 2012)
Where a chain is given by its changes, count along the chain named. ≈ marks a conversion by molar mass, not a printed value.

Assays:
[1] = Toxicity against Photobacterium phosphoreum expressing T3 mutation after 15 mins by Microtox assay; format: organism-based
Summary of the method: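 Microtox test with luminescent Photobacterium phosphoreum. Samples were incubated with bacteria for 15 min before reading inhibition of bacterial luminescence, testing up to the saturated concentration level. LC50 is the concentration in water inhibiting 50% of the test batch.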

[2] = target: T1, Type-1 angiotensin II receptor (Homo sapiens, UniProt P30556); experiment: Displacement of [125I]Sar1Ile8-Ang2 from angiotensin AT1 receptor after 180 mins by gamma counting
T1 sequence (P30556 whole entry): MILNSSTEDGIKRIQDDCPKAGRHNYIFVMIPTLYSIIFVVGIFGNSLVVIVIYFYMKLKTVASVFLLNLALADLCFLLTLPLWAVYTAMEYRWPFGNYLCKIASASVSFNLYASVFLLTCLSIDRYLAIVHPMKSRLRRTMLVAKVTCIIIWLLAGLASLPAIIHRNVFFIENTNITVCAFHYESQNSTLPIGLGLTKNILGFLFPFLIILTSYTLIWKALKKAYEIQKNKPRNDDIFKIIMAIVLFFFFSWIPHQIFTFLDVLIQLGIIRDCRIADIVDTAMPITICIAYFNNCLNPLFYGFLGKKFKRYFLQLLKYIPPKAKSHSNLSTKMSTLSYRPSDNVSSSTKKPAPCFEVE

[3] = target: T2, Type-1 angiotensin II receptor (Oryctolagus cuniculus, UniProt P34976); experiment: Antagonist activity at AT1 receptor in Japanese white rabbit thoracic aorta assessed as inhibition of […] contraction incubated 30 mins post KCl-induction for 1 hr; format: functional, tissue-based; settings: read-out: pA2 (converted)
T2 sequence (P34976 whole entry): T1 sequence (P30556 whole entry) with I2M, V49A, I254V, I270V, R272H, R311K, T349S, A353V
Summary of the method: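 Isolated rabbit aortic strips equilibrated 1 h with washes every 15 min. 67 mM KCl was given first to check tissue sensitivity and set the maximal contractile response. After a 30 min washout, test substances or their vehicles were added and contractile responses recorded.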

Rattus norvegicus = experiment: Antihypertensive activity in non-fasted spontaneous hypertensive rat assessed as decrease in mean arterial blood pressure at 10 mg/kg, po by tail plethysmography relative to control; format: functional, Artery
Summary of the method: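 Male SHR aged 19–21 weeks, conscious and unanesthetised, six per group; controls got vehicle at 10 mL/kg. […] Blood pressure and heart rate measured by tail plethysmography after a warming period; data given as means SEM.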

SMILES	LC50 at 0.25 h [1]	IC50 [2]	Kb [3]	Activity (Rattus norvegicus)
CCCc1nc2c(C)cc(-c3nc4ccccc4n3C)cc2n1Cc1ccc(-c2ccccc2C(=O)O)cc1	100 µg/mL (≈ 194 µM)	–	–	–
CCCc1nc2c(C)cc(C(=O)NCc3ccccc3)cc2n1Cc1ccc(-c2ccccc2-c2nnn[nH]2)cc1	64 µg/mL (≈ 118 µM)	410 nM	–	–
CCCc1nc2c(C)cc(C(=O)NCc3ccccc3OC)cc2n1Cc1ccc(-c2ccccc2-c2nnn[nH]2)cc1	66 µg/mL (≈ 115 µM)	19.7 nM	–	–
CCCc1nc2c(C)cc(C(=O)NCc3cccc(OC)c3)cc2n1Cc1ccc(-c2ccccc2-c2nnn[nH]2)cc1	> 100 µg/mL	78.3 nM	–	–
CCCc1nc2c(C)cc(C(=O)NCc3ccc(OC)cc3)cc2n1Cc1ccc(-c2ccccc2-c2nnn[nH]2)cc1	> 100 µg/mL	119 nM	–	–
CCCc1nc2c(C)cc(C(=O)NCc3ccc(OC)c(OC)c3)cc2n1Cc1ccc(-c2ccccc2-c2nnn[nH]2)cc1	> 100 µg/mL	96.8 nM	–	–
CCCc1nc2c(C)cc(C(=O)NCCc3ccccc3)cc2n1Cc1ccc(-c2ccccc2-c2nnn[nH]2)cc1	> 100 µg/mL	1.3 nM	4.79 nM	–
CCCc1nc2c(C)cc(C(=O)NCC(C)c3ccccc3)cc2n1Cc1ccc(-c2ccccc2-c2nnn[nH]2)cc1 (stereo not drawn)	> 100 µg/mL	0.9 nM	1.7 nM	>30 mmHg
CCCc1nc2c(C)cc(C(=O)NCCc3cccc(OC)c3)cc2n1Cc1ccc(-c2ccccc2-c2nnn[nH]2)cc1	> 100 µg/mL	2.6 nM	14.8 nM	–
CCCc1nc2c(C)cc(C(=O)NCCc3ccc(OC)cc3)cc2n1Cc1ccc(-c2ccccc2-c2nnn[nH]2)cc1	> 100 µg/mL	22.5 nM	–	–
CCCc1nc2c(C)cc(C(=O)NCCc3cc(OC)ccc3OC)cc2n1Cc1ccc(-c2ccccc2-c2nnn[nH]2)cc1	> 100 µg/mL	78 nM	–	–
CCCc1nc2c(C)cc(C(=O)NCCc3ccc(OC)c(OC)c3)cc2n1Cc1ccc(-c2ccccc2-c2nnn[nH]2)cc1	> 100 µg/mL	3.7 nM	1.82 nM	–
CCCc1nc2c(C)cc(C(=O)NCCc3ccccc3F)cc2n1Cc1ccc(-c2ccccc2-c2nnn[nH]2)cc1	17 µg/mL (≈ 29.6 µM)	37.6 nM	–	–
CCCc1nc2c(C)cc(C(=O)NCCc3ccc(F)cc3)cc2n1Cc1ccc(-c2ccccc2-c2nnn[nH]2)cc1	60 µg/mL (≈ 105 µM)	209 nM	–	–
CCCCc1nc(Cl)c(CO)n1Cc1ccc(-c2ccccc2-c2nn[nH]n2)cc1 [LOSARTAN]	331 µg/mL (≈ 783 µM)	–	–	–
